Experimental data published in ChEMBL document CHEMBL1649585, “Role of the Mycobacterium tuberculosis P55 efflux pump in intrinsic drug resistance, oxidative stress responses, and growth” (2009).
Values after ≈ are worked out from the molar mass of the structure shown. Active and inactive are the calls of the source. The rule behind the calls is not given here. Where a SMILES comes first, the peptide text is derived from it. Bridges are numbered along the chain shown (N, C = ends). [ ]: non-standard residue; d: D form. The star is where a group is joined. Ileψ(thiazoline)Cys = CC[C@H](C)[C@H](N)C1=N[C@H](C(=O)*)CS1; dOrn = NCCC[C@@H](N)C(=O)O

What was measured:
[1] = test system: Mycobacterium tuberculosis; experiment: Antimicrobial activity against Mycobacterium bovis BCG by resazurine microtiter assay in presence of 1 mg/liter CCCP; format: functional; conditions: variant bovis BCG, Urine
Outline: (§1)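 Resazurin microdilution MIC (serial twofold dilutions, 8 days at 37°C plus 2 days after resazurin) run with a fixed subinhibitory level of efflux pump inhibitor (valinomycin, reserpine or CCCP) present throughout. Triplicate, repeated at least three times.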

[2] = test system: Mycobacterium tuberculosis; experiment: Antimicrobial activity against Mycobacterium bovis BCG by resazurine microtiter assay; format: functional; conditions: variant bovis BCG, Urine
Outline: (§2)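 Resazurin microdilution in liquid medium: serial twofold compound dilutions, plates incubated 8 days at 37°C, then 2 more days after adding resazurin. MIC read from the indicator. Run in triplicate and repeated at least three times.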

[3] = test system: Mycobacterium tuberculosis; experiment: Antimicrobial activity against Mycobacterium bovis BCG by twofold dilution method; format: functional; conditions: variant bovis BCG
Outline: (§3)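 Agar MIC: log-phase cultures diluted to 10^5 cells/ml, 10 µl spotted onto Middlebrook 7H10 plates with serial twofold antibiotic dilutions. Visible growth scored after 21 days at 37°C. Triplicate, repeated at least three times.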

[4] = test system: Mycobacterium tuberculosis; experiment: Antimicrobial activity against Mycobacterium bovis BCG harboring pPAZ23 carrying p27-p55 operon by twofold dilution method; format: functional; conditions: variant bovis BCG; outline: as §3
[5] = test system: Mycobacterium tuberculosis; experiment: Effect on intracellular redox potential in wild-type Mycobacterium bovis BCG assessed as accumulation of formazan at 5 mg/liter after 1 hr by MTT assay; format: functional, organism-based; conditions: variant bovis BCG
Outline: (§4)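 MTT reduction as an index of intracellular redox potential: cultures at OD600 0.2 treated with drug or solvent for 1 h at 37°C in quadruplicate wells, MTT (2 mg/ml stock) added, 3 h further incubation. Formazan solubilised with 10% SDS, 30 min shaking, absorbance at 600 nm. Repeated at least three independent times.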

[6] = test system: Mycobacterium tuberculosis; experiment: Decrease in intracellular redox potential in wild-type Mycobacterium bovis BCG assessed as decreased accumulation of formazan at 256 mg/liter after 1 hr by MTT assay; format: functional, variant bovis BCG; parameters: scale not given: the % may be the effect or the level left; outline: as §4
[7] = test system: Mycobacterium tuberculosis; experiment: Ratio of MIC for Mycobacterium bovis BCG harboring pPAZ23 carrying p27-p55 operon to MIC for wild-type Mycobacterium bovis BCG; format: functional, variant bovis BCG
[8] = test system: Mycobacterium tuberculosis; experiment: Ratio of MIC for wild type Mycobacterium bovis BCG to MIC for Mycobacterium bovis BCG KOP55 harboring inactivated p55 gene; format: functional, variant bovis BCG
[9] = test system: Mycobacterium tuberculosis; experiment: Increase in intracellular redox potential in wild-type Mycobacterium bovis BCG assessed as increased accumulation of formazan at 5 mg/liter after 1 hr by MTT assay; format: functional, variant bovis BCG; outline: as §4
[10] = test system: Mycobacterium tuberculosis; experiment: Antimicrobial activity against Mycobacterium bovis BCG by resazurine microtiter assay in presence of 0.1 mg/liter valinomycin; format: functional; conditions: variant bovis BCG, Urine; outline: as §1
[11] = test system: Mycobacterium tuberculosis; experiment: Ratio of MIC for wild type Mycobacterium bovis BCG to MIC for wild type Mycobacterium bovis BCG in presence of 1 mg/liter CCCP; format: functional, variant bovis BCG
[12] = test system: Mycobacterium tuberculosis; experiment: Antimicrobial activity against Mycobacterium bovis BCG by resazurine microtiter assay in presence of 0.5 mg/liter reserpine; format: functional; conditions: variant bovis BCG, Urine; outline: as §1
[13] = test system: Mycobacterium tuberculosis; experiment: Antimicrobial activity against Mycobacterium bovis BCG harboring pPAZ23 carrying p27-p55 operon by resazurine microtiter assay; format: functional; conditions: variant bovis BCG, Urine; outline: as §2

CC[C@H](C)[C@H](N)C1=N[C@H](C(=O)N[C@@H](CC(C)C)C(=O)N[C@H](CCC(=O)O)C(=O)N[C@H](C(=O)N[C@H]2CCCCNC(=O)[C@H](CC(N)=O)NC(=O)[C@@H](CC(=O)O)NC(=O)[C@H](Cc3cnc[nH]3)NC(=O)[C@@H](Cc3ccccc3)NC(=O)[C@H]([C@@H](C)CC)NC(=O)[C@@H](CCCN)NC2=O)[C@@H](C)CC)CS1 [BACITRACIN] ({Ileψ(thiazoline)Cys}-L[dE]IK[dOrn]I[dF]H[dD]N; lactam 4-C)
MIC [1]: > 256 µg/mL
MIC [2]: > 256 µg/mL

N#CC(C#N)=NNc1cccc(Cl)c1 [CARBONYL CYANIDE M-CHLOROPHENYLHYDRAZONE]
MIC [2]: 4 µg/mL (≈ 19.5 µM)

CN(C)CCCN1c2ccccc2Sc2ccc(Cl)cc21 [CHLORPROMAZINE]
MIC [3]: 4 µg/mL (≈ 12.5 µM)

CC(C)/N=c1\cc2n(-c3ccc(Cl)cc3)c3ccccc3nc-2cc1Nc1ccc(Cl)cc1 [CLOFAZIMINE]
MIC [4]: 0.1 µg/mL (≈ 0.211 µM)
Activity [5]: inactive
MIC [3]: 0.1 µg/mL (≈ 0.211 µM)

CN(C)C(=O)/N=N/C(=O)N(C)C [DIAMIDE]
Activity [6]: 25%

Clc1ccc(COC(Cn2ccnc2)c2ccc(Cl)cc2Cl)cc1 (centres undefined) [ECONAZOLE]
Ratio [7]: 2
MIC [4]: 12.8 µg/mL (≈ 33.5 µM)
Ratio [8]: 4
MIC [3]: 6.4 µg/mL (≈ 16.8 µM)

CC[C@@H](CO)NCCN[C@@H](CC)CO [ETHAMBUTOL]
MIC [2]: 4 µg/mL (≈ 19.6 µM)

CC1=CC(=O)c2ccccc2C1=O [MENADIONE]
fold change (FC) [9]: 3.5

CO[C@@H]1[C@@H](OC(N)=O)[C@@H](O)[C@H](Oc2ccc3c(O)c(NC(=O)c4ccc(O)c(CC=C(C)C)c4)c(=O)oc3c2C)OC1(C)C [NOVOBIOCIN]
MIC [1]: 4 µg/mL
MIC [10]: 8 µg/mL
MIC [2]: 16 µg/mL (≈ 26.1 µM)
Ratio [11]: 4
MIC [12]: 8 µg/mL

O=[N+]([O-])c1cn2c(n1)OC[C@@H](OCc1ccc(OC(F)(F)F)cc1)C2 [PRETOMANID]
MIC [2]: 0.25 µg/mL (≈ 0.696 µM)

COC(=O)[C@H]1[C@H]2C[C@@H]3c4[nH]c5cc(OC)ccc5c4CCN3C[C@H]2C[C@@H](OC(=O)c2cc(OC)c(OC)c(OC)c2)[C@@H]1OC [RESERPINE]
MIC [2]: 2 µg/mL (≈ 3.29 µM)

CO[C@H]1/C=C/O[C@@]2(C)Oc3c(C)c(O)c4c(O)c(c(/C=N/N5CCN(C)CC5)c(O)c4c3C2=O)NC(=O)/C(C)=C\C=C\[C@H](C)[C@H](O)[C@@H](C)[C@@H](O)[C@@H](C)[C@H](OC(C)=O)[C@@H]1C [RIFAMPIN]
MIC [13]: 0.0032 µg/mL (≈ 0.00389 µM)
MIC [1]: 0.0008 µg/mL
MIC [10]: 0.0016 µg/mL
MIC [2]: 0.0032 µg/mL (≈ 0.00389 µM)
Ratio [11]: 4
MIC [12]: 0.0016 µg/mL

Oc1cc(Cl)ccc1Oc1ccc(Cl)cc1Cl [TRICLOSAN]
MIC [3]: 8 µg/mL (≈ 27.6 µM)

CC(C)[C@@H]1NC(=O)[C@H](C)OC(=O)[C@@H](C(C)C)NC(=O)[C@@H](C(C)C)OC(=O)[C@H](C(C)C)NC(=O)[C@H](C)OC(=O)[C@@H](C(C)C)NC(=O)[C@@H](C(C)C)OC(=O)[C@H](C(C)C)NC(=O)[C@H](C)OC(=O)[C@@H](C(C)C)NC(=O)[C@@H](C(C)C)OC1=O [VALINOMYCIN]
MIC [2]: 0.4 µg/mL (≈ 0.36 µM)

CN[C@H](CC(C)C)C(=O)N[C@H]1C(=O)N[C@@H](CC(N)=O)C(=O)N[C@H]2C(=O)N[C@H]3C(=O)N[C@H](C(=O)N[C@H](C(=O)O)c4cc(O)cc(O)c4-c4cc3ccc4O)[C@H](O)c3ccc(c(Cl)c3)Oc3cc2cc(c3O[C@@H]2O[C@H](CO)[C@@H](O)[C@H](O)[C@H]2O[C@H]2C[C@](C)(N)[C@H](O)[C@H](C)O2)Oc2ccc(cc2Cl)[C@H]1O [VANCOMYCIN]
MIC [13]: 8 µg/mL (≈ 5.52 µM)
MIC [1]: 4 µg/mL
Ratio [7]: 2
MIC [2]: 4 µg/mL (≈ 2.76 µM)
Ratio [8]: 16
